Measurements as given in ChEMBL document CHEMBL2057085, “Diazaspirocyclic compounds as selective ligands for the α4β2 nicotinic acetylcholine receptor” (Bioorg Med Chem Lett, 2012).

Experiments:
[1] = molecular target: T1, Neuronal acetylcholine receptor; alpha3/beta4 (Homo sapiens, UniProt P30926+P32297); experiment: Binding affinity to human ganglionic nAChR alpha3beta4 expressed in human SHSY-5Y cells; assay type: cell-based, SH-SY5Y
How it was run: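 Binding measured on the α3β4 subtype endogenous to human SHSY-5Y clonal cells. Affinity reported as Ki, given as the mean.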

[2] = molecular target: Neuronal acetylcholine receptor; alpha4/beta2 (Rattus norvegicus, UniProt P09483+P12390); experiment: Displacement of [3H]-nicotine from rat nAChR alpha4beta2 in rat cortex
Sequence of Neuronal acetylcholine receptor; alpha4/beta2 (Rattus norvegicus, UniProt P09483+P12390) (P09483 whole entry): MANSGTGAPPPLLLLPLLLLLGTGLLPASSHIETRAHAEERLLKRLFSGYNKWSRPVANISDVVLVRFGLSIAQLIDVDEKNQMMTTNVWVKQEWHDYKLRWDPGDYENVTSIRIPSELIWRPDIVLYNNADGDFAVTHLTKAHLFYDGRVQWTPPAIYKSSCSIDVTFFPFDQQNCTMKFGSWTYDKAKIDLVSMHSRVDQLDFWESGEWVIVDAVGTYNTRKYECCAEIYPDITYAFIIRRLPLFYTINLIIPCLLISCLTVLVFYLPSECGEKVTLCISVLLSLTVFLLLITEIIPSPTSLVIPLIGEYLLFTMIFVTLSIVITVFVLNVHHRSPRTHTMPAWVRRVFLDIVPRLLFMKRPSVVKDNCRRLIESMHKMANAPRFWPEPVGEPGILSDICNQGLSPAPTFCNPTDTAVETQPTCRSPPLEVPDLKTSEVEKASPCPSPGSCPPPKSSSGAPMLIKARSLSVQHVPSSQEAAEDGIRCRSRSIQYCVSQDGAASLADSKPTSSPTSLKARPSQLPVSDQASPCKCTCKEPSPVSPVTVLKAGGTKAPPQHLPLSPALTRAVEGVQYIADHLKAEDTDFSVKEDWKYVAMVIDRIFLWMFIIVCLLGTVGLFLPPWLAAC
Sequence of Neuronal acetylcholine receptor; alpha4/beta2 (Rattus norvegicus, UniProt P09483+P12390) (P12390 whole entry): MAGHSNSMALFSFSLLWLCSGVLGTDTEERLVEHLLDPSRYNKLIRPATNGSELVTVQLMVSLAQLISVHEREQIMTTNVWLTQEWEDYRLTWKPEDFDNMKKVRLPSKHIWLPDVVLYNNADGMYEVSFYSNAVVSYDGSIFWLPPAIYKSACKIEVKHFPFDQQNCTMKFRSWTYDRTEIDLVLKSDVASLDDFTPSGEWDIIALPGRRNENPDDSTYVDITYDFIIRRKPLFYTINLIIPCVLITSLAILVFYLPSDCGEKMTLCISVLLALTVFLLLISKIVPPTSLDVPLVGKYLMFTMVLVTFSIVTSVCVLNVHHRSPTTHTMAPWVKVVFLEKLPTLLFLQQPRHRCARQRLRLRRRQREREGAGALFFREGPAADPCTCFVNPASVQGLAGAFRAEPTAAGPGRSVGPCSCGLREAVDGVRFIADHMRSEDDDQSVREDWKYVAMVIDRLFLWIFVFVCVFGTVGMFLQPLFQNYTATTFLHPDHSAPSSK

[3] = molecular target: Neuronal acetylcholine receptor subunit alpha-7 (Homo sapiens, UniProt P36544); experiment: Binding affinity to human nAChR alpha7 expressed in HEK cells coexpressing RIC3; assay type: cell-based, HEK293
Sequence of Neuronal acetylcholine receptor subunit alpha-7 (P36544 whole entry): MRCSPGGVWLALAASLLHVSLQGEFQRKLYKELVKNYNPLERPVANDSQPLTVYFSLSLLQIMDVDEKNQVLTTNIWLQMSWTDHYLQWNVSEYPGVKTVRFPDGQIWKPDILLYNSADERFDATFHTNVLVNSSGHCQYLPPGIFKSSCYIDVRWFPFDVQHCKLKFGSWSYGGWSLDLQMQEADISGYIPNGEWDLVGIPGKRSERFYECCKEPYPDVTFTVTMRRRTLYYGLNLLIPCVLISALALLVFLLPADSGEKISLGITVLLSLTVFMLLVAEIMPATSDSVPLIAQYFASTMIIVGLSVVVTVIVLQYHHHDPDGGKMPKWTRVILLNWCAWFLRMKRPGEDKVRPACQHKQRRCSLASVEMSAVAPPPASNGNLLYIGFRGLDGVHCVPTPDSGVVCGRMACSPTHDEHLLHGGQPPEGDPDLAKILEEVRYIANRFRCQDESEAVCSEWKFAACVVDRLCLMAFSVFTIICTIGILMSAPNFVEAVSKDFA
How it was run: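 Binding measured at human α7 nAChR in HEK cells coexpressing RIC3. Affinity reported as Ki, given as the mean.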

[4] = molecular target: Acetylcholine receptor; alpha1/beta1/delta/gamma (Homo sapiens, UniProt P02708+P07510+P11230+Q07001); experiment: Binding affinity to human muscle nAChR alpha1beta1gammadelta expressed in human TE-671 cells; assay type: cell-based
How it was run: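 Binding carried out in TE-671 cells as the muscle-type receptor source. Affinity reported as Ki, given as the mean.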

[5] = molecular target: T2, Neuronal acetylcholine receptor; alpha4/beta2 (Homo sapiens, UniProt P17787+P43681); experiment: Displacement of [3H]-epibatidine from human nAChR alpha4beta2 expressed in human SH-EP1 cells; assay type: cell-based
T2 sequence (P17787 whole entry): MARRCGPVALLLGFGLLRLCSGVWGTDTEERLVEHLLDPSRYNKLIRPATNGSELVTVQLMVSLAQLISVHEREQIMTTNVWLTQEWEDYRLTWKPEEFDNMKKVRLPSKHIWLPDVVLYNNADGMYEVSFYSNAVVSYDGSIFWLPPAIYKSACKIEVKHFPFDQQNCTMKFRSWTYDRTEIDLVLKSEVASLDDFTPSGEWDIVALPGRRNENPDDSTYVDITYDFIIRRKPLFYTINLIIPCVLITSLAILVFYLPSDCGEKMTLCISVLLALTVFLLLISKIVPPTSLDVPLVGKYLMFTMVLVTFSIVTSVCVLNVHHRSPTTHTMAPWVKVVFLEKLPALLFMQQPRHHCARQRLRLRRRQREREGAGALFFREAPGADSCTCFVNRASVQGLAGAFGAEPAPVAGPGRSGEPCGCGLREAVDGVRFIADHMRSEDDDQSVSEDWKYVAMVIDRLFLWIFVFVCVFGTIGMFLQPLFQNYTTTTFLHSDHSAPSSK
T2 sequence (P43681 whole entry): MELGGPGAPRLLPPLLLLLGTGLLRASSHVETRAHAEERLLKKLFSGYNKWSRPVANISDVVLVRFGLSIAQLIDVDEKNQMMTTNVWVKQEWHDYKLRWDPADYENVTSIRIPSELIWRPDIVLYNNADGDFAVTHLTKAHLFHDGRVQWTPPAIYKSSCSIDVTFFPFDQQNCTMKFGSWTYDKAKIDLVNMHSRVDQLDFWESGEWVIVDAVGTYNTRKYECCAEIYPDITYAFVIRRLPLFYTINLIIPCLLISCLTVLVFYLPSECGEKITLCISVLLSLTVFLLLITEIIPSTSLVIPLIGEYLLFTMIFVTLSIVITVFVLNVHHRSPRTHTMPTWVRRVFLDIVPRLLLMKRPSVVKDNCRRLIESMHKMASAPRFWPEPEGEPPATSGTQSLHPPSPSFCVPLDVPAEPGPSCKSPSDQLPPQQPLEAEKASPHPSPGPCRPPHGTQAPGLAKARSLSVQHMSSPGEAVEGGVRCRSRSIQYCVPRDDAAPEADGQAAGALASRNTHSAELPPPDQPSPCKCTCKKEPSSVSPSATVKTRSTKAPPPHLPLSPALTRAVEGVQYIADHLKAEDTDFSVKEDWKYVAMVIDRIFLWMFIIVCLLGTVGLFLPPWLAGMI
How it was run: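 Radioligand binding using [3H]-epibatidine on human α4β2 nAChR expressed in SH-EP1 cells. Affinity reported as Ki, given as the mean.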

[6] = molecular target: T1, Neuronal acetylcholine receptor; alpha3/beta4; experiment: Agonist activity at human ganglionic nAChR alpha3beta4 expressed in human SHSY-5Y cells assessed as calcium flux by fluorescence analysis relative to nicotine; conditions: SH-SY5Y
[7] = molecular target: T1, Neuronal acetylcholine receptor; alpha3/beta4; experiment: Agonist activity at human ganglionic nAChR alpha3beta4 expressed in human SHSY-5Y cells assessed as calcium flux by fluorescence analysis
[8] = molecular target: T2, Neuronal acetylcholine receptor; alpha4/beta2; experiment: Antagonist activity at human nAChR alpha4beta2 expressed in human SH-EP1 cells assessed as calcium flux by fluorescence analysis relative to nicotine; assay type: functional, cell-based

T1 sequence (P30926 whole entry): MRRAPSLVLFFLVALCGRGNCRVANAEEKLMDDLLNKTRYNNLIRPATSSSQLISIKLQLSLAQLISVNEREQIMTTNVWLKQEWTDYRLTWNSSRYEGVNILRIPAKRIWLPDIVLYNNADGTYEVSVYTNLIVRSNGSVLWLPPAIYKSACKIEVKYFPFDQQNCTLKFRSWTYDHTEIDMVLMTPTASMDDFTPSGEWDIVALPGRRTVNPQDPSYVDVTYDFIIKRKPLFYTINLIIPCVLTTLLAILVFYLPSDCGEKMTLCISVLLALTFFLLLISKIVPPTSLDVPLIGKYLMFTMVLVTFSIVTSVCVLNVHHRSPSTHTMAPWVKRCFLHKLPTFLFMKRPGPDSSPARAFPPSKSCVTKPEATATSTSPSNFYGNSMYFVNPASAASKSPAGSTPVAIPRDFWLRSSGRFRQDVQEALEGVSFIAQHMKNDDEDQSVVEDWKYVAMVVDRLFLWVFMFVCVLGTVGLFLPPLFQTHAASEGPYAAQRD
T1 sequence (P32297 whole entry): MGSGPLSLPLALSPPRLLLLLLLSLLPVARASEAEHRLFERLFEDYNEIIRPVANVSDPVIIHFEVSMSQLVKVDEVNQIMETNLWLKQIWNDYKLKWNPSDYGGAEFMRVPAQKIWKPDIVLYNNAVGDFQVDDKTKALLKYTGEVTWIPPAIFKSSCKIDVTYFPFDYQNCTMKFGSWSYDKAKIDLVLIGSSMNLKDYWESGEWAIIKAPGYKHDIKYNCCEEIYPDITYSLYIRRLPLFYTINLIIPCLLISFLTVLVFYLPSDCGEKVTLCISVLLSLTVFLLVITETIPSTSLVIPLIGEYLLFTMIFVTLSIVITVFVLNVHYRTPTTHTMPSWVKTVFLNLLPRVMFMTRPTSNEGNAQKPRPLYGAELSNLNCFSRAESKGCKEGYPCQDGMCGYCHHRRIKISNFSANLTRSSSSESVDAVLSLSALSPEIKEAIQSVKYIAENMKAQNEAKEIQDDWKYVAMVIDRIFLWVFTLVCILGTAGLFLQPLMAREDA

c1cncc(N2CCC3(CCCN3)C2)c1 (stereo unspecified) [TC-2216]
Ki [1]: 1.2 µM | Ki [2]: 0.075 µM | Ki [3]: 6.9 µM | Ki [4]: 5.7 µM | Ki [5]: 0.029 µM | Emax [6]: 9.6% | EC50 [7]: 55 µM

c1cncc(N2CCC3(CC4CCN3C4)C2)c1 (stereo unspecified)
Ki [1]: 2.4 µM | Ki [2]: 0.04 µM | Ki [3]: 7.9 µM | Ki [4]: 9.9 µM | Emax [8]: 92% | Ki [5]: 0.029 µM | Emax [6]: 3.1% | EC50 [7]: 31 µM

c1cncc(N2CCC3(C2)C2CCN3CC2)c1 (stereo unspecified)
Ki [1]: 0.56 µM | Ki [2]: 0.034 µM | Ki [3]: 7.6 µM | Ki [4]: 0.58 µM | Emax [8]: 92% | Ki [5]: 0.01 µM | Emax [6]: 29% | EC50 [7]: 2.6 µM

c1cncc(N2CCC3(CC4CCN3CC4)C2)c1 (stereo unspecified)
Ki [1]: 1.1 µM | Ki [2]: 0.0057 µM | Ki [3]: 8 µM | Ki [4]: 11 µM | Emax [8]: 92% | Ki [5]: 0.032 µM | Emax [6]: 4.2% | EC50 [7]: 6.9 µM
